Laboratory results from ChEMBL document CHEMBL2412959, “Investigations on synthesis and structure elucidation of novel [1,2,4]triazolo[1,2-a]pyridazine-1-thiones and their inhibitory activity against inducible nitric oxide synthase” (Bioorg Med Chem, 2013).
Active and inactive are the calls of the source. The rule behind the calls is not given here.

Legend:
[1] = Chemical stability in DMSO assessed as compound precipitation after several weeks; type: physicochemical
[2] = Cytotoxicity against rat RINm5F cells at 39 to 78 uM by MTT assay; type: cell-based
In short: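 RIN5F rat insulinoma cells, 1×10^5 per well, cytokine-induced and compound-treated as for the NO assay. After supernatant removal, medium was replaced with fresh medium containing MTT (2.5 mg/mL in PBS) for 4 h at 37 °C. Formazan was dissolved in DMSO. Viability is expressed as percent of cytokine-stimulated cells without compound.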

[3] = molecular target: Nitric oxide synthase, inducible (Rattus norvegicus, UniProt Q06518); experiment: (§1) Inhibition of iNOS-mediated NO production in IL-1beta/IFNgamma-stimulated rat […] cells by Griess reaction
Chain of Nitric oxide synthase, inducible (Q06518 whole entry): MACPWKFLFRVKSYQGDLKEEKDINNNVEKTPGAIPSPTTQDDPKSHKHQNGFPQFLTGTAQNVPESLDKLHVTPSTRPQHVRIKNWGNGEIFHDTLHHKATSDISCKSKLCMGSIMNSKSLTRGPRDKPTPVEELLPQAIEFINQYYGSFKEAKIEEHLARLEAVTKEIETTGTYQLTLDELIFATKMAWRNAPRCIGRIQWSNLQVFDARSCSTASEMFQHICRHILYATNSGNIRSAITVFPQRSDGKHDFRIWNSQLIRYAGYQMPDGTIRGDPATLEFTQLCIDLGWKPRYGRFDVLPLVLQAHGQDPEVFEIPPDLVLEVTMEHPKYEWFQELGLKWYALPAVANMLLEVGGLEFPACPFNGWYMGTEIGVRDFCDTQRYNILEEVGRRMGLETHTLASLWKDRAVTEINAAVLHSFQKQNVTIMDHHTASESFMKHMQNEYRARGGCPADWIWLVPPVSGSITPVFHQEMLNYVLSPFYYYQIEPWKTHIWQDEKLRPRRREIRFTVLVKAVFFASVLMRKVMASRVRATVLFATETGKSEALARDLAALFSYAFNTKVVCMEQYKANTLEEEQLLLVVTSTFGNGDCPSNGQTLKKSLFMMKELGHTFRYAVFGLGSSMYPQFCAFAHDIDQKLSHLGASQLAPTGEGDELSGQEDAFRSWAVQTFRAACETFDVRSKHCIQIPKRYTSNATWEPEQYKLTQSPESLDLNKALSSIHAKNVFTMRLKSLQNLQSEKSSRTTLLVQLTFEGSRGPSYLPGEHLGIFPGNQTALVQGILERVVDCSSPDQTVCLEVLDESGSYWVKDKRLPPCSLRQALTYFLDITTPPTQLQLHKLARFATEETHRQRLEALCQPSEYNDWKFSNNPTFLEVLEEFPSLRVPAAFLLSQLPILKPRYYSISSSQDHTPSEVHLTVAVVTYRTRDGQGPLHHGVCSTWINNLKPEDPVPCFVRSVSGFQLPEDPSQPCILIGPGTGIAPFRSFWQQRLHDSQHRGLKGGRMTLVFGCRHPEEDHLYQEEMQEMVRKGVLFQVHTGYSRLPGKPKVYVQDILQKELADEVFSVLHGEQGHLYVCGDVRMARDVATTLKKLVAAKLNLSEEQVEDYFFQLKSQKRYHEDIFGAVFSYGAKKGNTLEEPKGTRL
In short: (§2)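 Same cytokine-stimulated RIN5F Griess assay (IL-1β 1 ng/mL, IFN-γ 10 ng/mL; nitrite at 550 nm, nitrite calibration). Concentrations were chosen per compound to span 10–90% inhibition, plus one or two outside this range. IC50 was obtained by linear regression of log concentration versus percent inhibition.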

[4] = molecular target: Nitric oxide synthase, inducible (Rattus norvegicus) (UniProt Q06518); experiment: as §1; in short: as §2
Chain of Nitric oxide synthase, inducible (Rattus norvegicus) (Q06518 whole entry): as above

[5] = Chemical stability in DMSO assessed as compound precipitation after 7 days; type: physicochemical; settings: 168 h
[6] = molecular target: Nitric oxide synthase, inducible (Rattus norvegicus) (UniProt Q06518); experiment: Ratio of aminoguanidine IC50 to compound IC50 for iNOS-mediated NO production in IL-1beta/IFNgamma-stimulated rat […] cells by Griess reaction
[7] = molecular target: Nitric oxide synthase, inducible (Rattus norvegicus) (UniProt Q06518); experiment: Inhibition of iNOS-mediated NO production in IL-1beta/IFNgamma-stimulated rat […] cells at 39 to 78 uM by Griess reaction
In short: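 Compounds were added from 62.5 mM DMSO stock at 78 and 39 μM (final 0.5% DMSO). Nitrite in supernatant was measured by Griess reagents, absorbance 550 nm, against a 0–100 μM nitrite standard. Aminoguanidine was the reference on each plate. n = 5–8.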

Row | SMILES | Stability [1] | IC50 [3] [µM] | inhibition [4] | Stability [5] | Ratio IC50 [6] | inhibition [7] | Activity [2]
1 | S=C1NC(Cc2ccccc2)N2CCCCN12 (centres undefined) | Unstable |  | inactive |  |  |  | Non-toxic
2 | N=C(N)NN [PIMAGEDINE] |  | 132 |  |  |  |  | Non-toxic
3 | Cc1ccc(C2NC(=S)N3CCCCN23)cc1 (centres undefined) | Unstable | 53.2 |  |  |  |  | Non-toxic
4 | O=[N+]([O-])c1ccccc1/C=C/C1NC(=S)N2CCCCN12 (centres undefined) |  | 9.81 |  | Unstable | 10 |  | Non-toxic
5 | Oc1ccc(C2NC(=S)N3CCCCN23)cc1 (centres undefined) | Unstable |  |  |  |  | Active | Non-toxic
6 | Cc1cccc(C2NC(=S)N3CCCCN23)c1 (centres undefined) | Unstable |  |  |  |  | Active | Non-toxic
7 | S=C1NC(c2ccc(Cl)cc2)N2CCCCN12 (centres undefined) | Unstable | 57.6 |  |  |  |  | Non-toxic
8 | S=C1NC(c2ccccc2)N2CCCCN12 (centres undefined) | Unstable |  |  |  |  | Active | Non-toxic
9 | CN(C)c1ccc(C2NC(=S)N3CCCCN23)cc1 (centres undefined) | Unstable | 101 |  |  | 2 |  | Non-toxic
10 | S=C1NC(c2ccccc2Cl)N2CCCCN12 (centres undefined) | Unstable | 63 |  |  |  |  | Non-toxic
11 | COc1ccc(C2NC(=S)N3CCCCN23)cc1 (centres undefined) | Unstable |  |  |  |  | Active | Non-toxic
12 | Oc1ccccc1C1NC(=S)N2CCCCN12 (centres undefined) | Unstable | 70 |  |  |  |  | Non-toxic
13 | CC1NC(=S)N2CCCCN12 (centres undefined) | Unstable |  | inactive |  |  |  | Non-toxic
14 | O=[N+]([O-])c1cccc(C2NC(=S)N3CCCCN23)c1 (centres undefined) | Unstable | 16.2 |  |  |  |  | Non-toxic
15 | S=C1NC(c2cccc(Cl)c2)N2CCCCN12 (centres undefined) | Unstable |  |  |  |  | Active | Non-toxic

Now from value to compound, other results behind:

Row | Stability [1] | IC50 [3] [µM] | inhibition [4] | Stability [5] | Ratio IC50 [6] | inhibition [7] | SMILES | Activity [2]
16 | Unstable | 40.2 |  |  |  |  | S=C1NC(c2cccc(Oc3ccccc3)c2)N2CCCCN12 (centres undefined) | Non-toxic
17 | Unstable | 13.2 |  |  |  |  | O=[N+]([O-])c1ccc(C2NC(=S)N3CCCCN23)cc1 (centres undefined) | Non-toxic
18 | Unstable |  |  |  |  | Active | Oc1cccc(C2NC(=S)N3CCCCN23)c1 (centres undefined) | Non-toxic
19 | Unstable | 60.3 |  |  |  |  | Cc1ccccc1C1NC(=S)N2CCCCN12 (centres undefined) | Non-toxic
20 | Unstable | 24.2 |  |  |  |  | O=[N+]([O-])c1ccccc1C1NC(=S)N2CCCCN12 (centres undefined) | Non-toxic
21 |  | 29.9 |  | Unstable |  |  | S=C1NC(/C=C/c2ccccc2)N2CCCCN12 (centres undefined) | Non-toxic
